Measurements reported in publication PMC3018560 (Antiviral research, 2010).

How the values were obtained:
[1] = human; ref Lindahl et al., 2005; cited from earlier work
[2] = tested on: DENV (serotype 2, TSV01 strain); test: Dengue viremia model in AG129 mouse, plasma virus titer by plaque assay; format: in vivo; conditions: AG129 mice
How it was run: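 AG129 mice (lacking type I and type II interferon receptors), 7 to 8 weeks old, 6 per dosing group, challenged i.p. with 5×10^6 pfu/mouse. Ribavirin dosed once daily and imino sugars twice daily at 12 hr intervals for 3 consecutive days post-infection; PBS to controls. Plasma virus titer by plaque assay on blood drawn day 3. Reported as average and standard deviation; student t test versus PBS control.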

HIV = conditions: anti-HIV agent, patients; ref Fischl et al., 1994; cited from earlier work
[3] = mouse; ref Alonzi et al., 2008; cited from earlier work

Compound | Systematic concentration [1] | Effect on viremia of dose increase ([2]; ribavirin dose raised from 40mg/kg to 80mg/kg) | Effect on viremia ([2]; ribavirin oral 40mg/kg once daily alone, 3 days (Fig. 5A)) | Antiviral efficacy in phase II clinical trial (HIV) | T1/2 [3] [h]
NC(=O)c1ncn([C@@H]2O[C@H](CO)[C@@H](O)[C@H]2O)n1 [ribavirin] | ~ 15 μM | did not improve its antiviral effect | did not reduce viremia | – | –
CCCCN1C[C@H](O)[C@@H](O)[C@H](O)[C@H]1CO [NBDNJ] | – | – | – | did not demonstrate any antiviral efficacy | 1.34
